Calls of active or inactive are those of the source. No cut-off for these calls is given here.
Columns and labels:
[1] = Drug metabolism assessed as selenocysteine reactivity at 20 uM incubated for 1 hr measured every 5 mins for 1 hr by sel-green probe based fluorescence assay; format: physicochemical
Outline: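 Reduced L-selenocysteine (20 μM) reacted with Sel-green probe (20 μM) with test compound at 20 μM; DMSO-only control.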

[2] = molecular target: T1, Thioredoxin reductase 1, cytoplasmic (Rattus norvegicus) (UniProt O89049); assay: (§1) Inhibition of NADPH-reduced recombinant rat TrxR1 expressed in Escherichia coli harboring gor mutant assessed as suppression of insulin reduction using Trx as substrate pretreated for 30 mins followed by Trx addition for 30 mins and subsequent eosin-labelled bovine insulin addition measured every 5 mins for 1 hr by fluorescence assay
T1 sequence (whole entry): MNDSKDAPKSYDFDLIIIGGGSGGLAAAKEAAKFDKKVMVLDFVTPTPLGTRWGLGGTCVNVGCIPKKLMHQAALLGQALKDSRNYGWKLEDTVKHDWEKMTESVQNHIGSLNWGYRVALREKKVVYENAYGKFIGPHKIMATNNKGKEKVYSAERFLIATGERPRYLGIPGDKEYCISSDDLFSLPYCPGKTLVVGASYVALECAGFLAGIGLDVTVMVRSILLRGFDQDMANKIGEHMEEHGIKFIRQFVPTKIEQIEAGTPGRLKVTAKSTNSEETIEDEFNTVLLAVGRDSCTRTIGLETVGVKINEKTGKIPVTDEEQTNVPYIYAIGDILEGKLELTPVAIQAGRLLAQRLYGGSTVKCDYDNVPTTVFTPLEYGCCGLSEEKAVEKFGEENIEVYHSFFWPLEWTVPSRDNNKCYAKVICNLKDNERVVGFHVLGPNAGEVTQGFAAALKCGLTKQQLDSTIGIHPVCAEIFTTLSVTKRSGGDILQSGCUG

[3] = molecular target: T2, Thioredoxin reductase 1, cytoplasmic (Rattus norvegicus, UniProt O89049); assay: as §1
[4] = molecular target: T2, Thioredoxin reductase 1, cytoplasmic; assay: Inhibition of NADPH-reduced recombinant rat TrxR1 expressed in Escherichia coli harboring gor mutant assessed as suppression of DTNB reduction pretreated for 1 hr followed by DTNB addition measured every 5 mins for 1 hr
Outline: (§2)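 Rat recombinant TrxR-1 (5.6 nM), prereduced, with DTNB (2 mM) and compound 0–5000 nM. Compound was either preincubated 1 h with enzyme before substrate or added at the same time as DTNB. Read-out was initial rates of DTNB reduction relative to no-compound control, giving IC50 (± error).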

[5] = molecular target: T2, Thioredoxin reductase 1, cytoplasmic; assay: Inhibition of NADPH-reduced recombinant rat TrxR1 expressed in Escherichia coli harboring gor mutant assessed as suppression of DTNB reduction incubated for 1 hr in presence of DTNB measured every 5 mins for 1 hr; outline: as §2
[6] = molecular target: T1, Thioredoxin reductase 1, cytoplasmic (Rattus norvegicus); assay: Time-dependent inhibition of NADPH-reduced recombinant rat TrxR1 expressed in Escherichia coli harboring gor mutant assessed as suppression of DTNB reduction at 1 uM measured every 5 mins for 1 hr
[7] = molecular target: T1, Thioredoxin reductase 1, cytoplasmic (Rattus norvegicus); assay: Irreversible inhibition of NADPH-reduced recombinant rat TrxR1 expressed in Escherichia coli harboring gor mutant assessed as suppression of DTNB reduction at 2 uM pretreated for 1 hr followed by NADPH addition for 30 mins and subsequent DTNB addition measured every 5 mins for 1 hr
[8] = molecular target: T1, Thioredoxin reductase 1, cytoplasmic (Rattus norvegicus); assay: Inhibition of oxidized recombinant rat TrxR1 expressed in Escherichia coli harboring gor mutant assessed as suppression of DTNB reduction at 2 uM pretreated for 30 mins followed by NADPH addition for 30 mins and subsequent DTNB addition measured every 5 mins for 1 hr
[9] = molecular target: T1, Thioredoxin reductase 1, cytoplasmic (Rattus norvegicus); assay: Induction of recombinant rat TrxR1 NADPH oxidase activity expressed in Escherichia coli harboring gor mutant assessed as superoxide generation by measuring cytochrome C reduction at 62.5 uM measured in presence of SOD
Outline: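 TrxR-1 (100 nM) incubated with compound (62.5 μM), with and without SOD (6 units/well); reduction of cytochrome C (100 μM) followed over time; DMSO-only control.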

[10] = molecular target: T1, Thioredoxin reductase 1, cytoplasmic (Rattus norvegicus); assay: Inhibition of NADPH-reduced recombinant rat TrxR1 expressed in Escherichia coli harboring gor mutant assessed as suppression of DTNB reduction at 5 uM pretreated for 1 hr followed by DTNB addition measured every 5 mins for 1 hr; outline: as §2
[11] = molecular target: T1, Thioredoxin reductase 1, cytoplasmic (Rattus norvegicus); assay: Inhibition of NADPH-reduced recombinant rat TrxR1 expressed in Escherichia coli harboring gor mutant assessed as suppression of DTNB reduction at 5 uM incubated for 1 hr in presence of DTNB measured every 5 mins for 1 hr; outline: as §2

SMILES	Drug metabolism [1]	inhibition [2]	IC50 [3]	IC50 [4]	IC50 [5]	TDI [6]	inhibition [7]	inhibition [8]	Activity [9]	inhibition [10]	inhibition [11]
CCCCC(C)/C=C(C)/C=C(\C)C(=O)Nc1cc(/C=C/C=C/C=C/C(=O)NC2=C(O)CCC2=O)c(O)cc1O (configuration not stated)	Metabolite_Notdetected	–	–	–	–	–	–	–	–	–	–
CCCC[C@@H](C)/C=C(C)/C=C(\C)C(=O)NC1=C[C@@](O)(/C=C/C=C/C=C/C(=O)NC2=C(O)CCC2=O)[C@@H]2O[C@@H]2C1=O [MANUMYCIN A]	Metabolite_Detected	Dose-dependent effect	572 nM	272 nM	1590 nM	Active	Active	inactive	inactive	Active	Active

— ChEMBL document CHEMBL4251733, “Manumycin A Is a Potent Inhibitor of Mammalian Thioredoxin Reductase-1 (TrxR-1)” (ACS Med Chem Lett, 2018)
